# Source: the array DNA melting data of Ke et al. (doi:10.1101/2024.01.08.574731)
# Assays:
# [1] = folding enthalpy; higher = less favourable; fluorescence melt of hairpins on a sequencing array, two-state fit; conditions: sodium 0.088 M
# In short: (§1)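 Cy3 signals were normalised both to pre-quench Cy3 and to control constructs. They came from library hairpins carrying annealed Cy3 and quencher oligos on a sequenced MiSeq flow cell, imaged in 50 mM Na-HEPES pH 8.0, 25 mM NaCl, in 2.5 °C steps up to 60 °C. Bootstrapped two-state fits gave melting temperature and folding enthalpy, and four replicates were combined by inverse variance. Fitted temperatures were then raised by 9.35 °C to match UV melts.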
# [2] = melting temperature; fluorescence melt of hairpins on a sequencing array, two-state fit, raised by 9.35 °C to match UV melts; conditions: sodium 0.088 M
# In short: as §1
Sequence,folding enthalpy [1] [kcal/mol],Tm [2] [°C]
GCTGCCGGAAACGGCAAC (.(((((....))))).),-10.9,47.4
GTTGTGGAAACACAAC ((((((....)))))),-38.3,58.3
GGGATCGAAAGATACCCC ((((((....)))..))),-18.1,51.6
GGCCTCGAAAGAGACGCC ((((((....)))..))),-24.3,47.7
GGCGTTGCGAAAGCAGCC (((..(((....)))))),-32.3,63.1
GTATTGCCGAAAGGCTAC (((..(((....)))))),-3.24,50
GAACGTGGAAACACATTC (((.(((....))).))),-17.1,32.9
CGGTCCGGAAACGGCCCG (((.(((....))).))),-29.4,55.1
GCACGGCGAAAGCTGGGC ((.(.((....)).).)),-31.5,67.5
GCCCCAGGAAACCGGGGC (((((.(....).))))),-41.2,59.3
GTGTATGCGAAAGCACAC (((..(((....)))))),-22.1,45.4
GCGCCCGAAAGGGGTCGC ((((((....)))..))),-19.5,58.3
GTACCAGGAAACTGGTAC (((((((....))))))),-40.4,62.2
GATCCGTGGCCGGATC ((((((....)))))),-39.1,57.7
GATCGCCCGAAAGGGATC (((..(((....)))))),-14.6,34.5
GAGGACGAAAGTCAACTC ((((((....)))..))),-19.7,38.2
GCGATCGGAAACGATCAC (.(((((....))))).),-14.7,46.5
GTGGGTGGAAACACCTAC ((.((((....)))).)),-21.3,51
GATCGTCAAAACGATC ((((((....)))))),-40,55.1
GCCCTCGCGAAAGCGGGC (((..(((....)))))),-14.2,59.6
GCATAGGAAACTATGC ((((((....)))))),-35.4,53.7
GAATAACGAAAGTTTTC (((.(((....)))))),-13.7,29.7
GCTGAGCGAAAGCTTGGC ((..(((....)))..)),-20.9,55.4

Sequence,folding enthalpy [1] [kcal/mol],Tm [2] [°C]
GTTTATGAAAATAAAC ((((((....)))))),-33,42.4
GATCCTAGAAAGGATC ((((((....)))))),-30.6,48.5
GATCATATCCATGATC ((((((....)))))),-35.8,47.4
GCTCGGCGAAAGCCTAGC (((.(((....))).))),-40.8,52.8
GCGCTGCGAAAGCTTCGC (((..((....))..))),-20.6,54.9
GGCATAGGAAACTGTGCC ((((.((....)).)))),-45.3,53.7
GATCCCTCCGGGGATC ((((((....)))))),-31.3,65.3
GGATGCGAAAGCACGTCC ((((((....)))..))),-12,33.1
GAAAGCGAAAGCTTTTC ((((((....))).))),-12.9,47.1
GATGACGAAAGTCGGATC ((((((....)))..))),-13.4,34.3
GTCTACCGAAAGGTGAC (((.(((....)))))),-23.8,50.3
GATCATTTAGATGATC ((((((....)))))),-37.4,47.6
GGAATTGCGAAAGCATCC (((..(((....)))))),-9.07,30.3
GAAAAACGAAAGTTGTTC (((.(((....))).))),-19.6,33.6
GACGCCGAAAGGCGGTC ((((((....))).))),-9.77,64.9
GACACTGGAAACAATGTC ((((.((....)).)))),-33.6,31.9
GTATGGCCGAAAGGCTAC (((..(((....)))))),-7.75,30
GCTGCACGAAAGTGTAGC (((.(((....))).))),-43.9,65
GTGGTAGCGAAAGCTCAC (((..(((....)))))),-18.1,43.8
CGATCGAAAGATCG (((((....))))),-30.4,59.9
GTAGGGACGAAAGTCTAC (((..(((....)))))),-12,30
TTTGTGAAAACAAA (((((....))))),-12.6,35.6
GAAATCCGAAAGGAGTTC (((.(((....))).))),-31.9,49.4

Sequence,folding enthalpy [1] [kcal/mol],Tm [2] [°C]
GTACGGCGAAAGCCATAC (((.(((....))).))),-17.7,42.1
GTCCGGCGAAAGCCCGAC (((.(((....))).))),-20.1,45.2
GCCTGAGGAAACTCAGAC (.(((((....))))).),-16.7,40.7
TTCAGGAAACTGAA (((((....))))),-13.5,35.7
GTGCCTCGAAAGAGCCAC (((.(((....))).))),-21,43.2
GCTGATGGAAACATCGGC ((.((((....)))).)),-43,54.1
GCCTCGCGAAAGCGTAGC ((..(((....)))..)),-11.8,44
GACCCCCCGAAAGGGGTC (((..(((....)))))),-15.2,57.2
GTAAGCTCGAAAGAGTAC (((..(((....)))))),-12.2,27
GGGTATGGAAACATATCC ((.((((....)))).)),-39.3,44.2
GGGTTGGGAAACCAGCTC (.(.(((....))).).),-18.6,36.1
GCGTGAGCACGC ((((....)))),-12.7,62.6
GTTGGCGGAAACACCAAC (((((.(....).))))),-36,47.4
GATCACTTCGTGATC ((((((...)))))),-46.6,58.9
GATAGTGGAAACACTGTC ((.((((....)))).)),-29.7,43.4
GGAGTTCGAAAGAATCC (((.(((....)))))),-17.5,33.5
GCAGTGGGAAACTGCTGC ((((..(....)..)))),-27.6,58.1
GTACCACCGAAAGGTTAC (((..(((....)))))),-11.5,21.6
GAGTGACCGAAAGGTCTC (((..(((....)))))),-9.86,35
AGGGTGAAAACCCT (((((....))))),-19.3,53.9
GTAATCCGAAAGGAGTAC (((.(((....))).))),-28.5,49.9
GGGCGACGAAAGTCCCC (((.(((....)))))),-27.5,55.4
GCAAACCGAAAGGTTGC (((.(((....)))))),-29.1,57.2

Sequence,folding enthalpy [1] [kcal/mol],Tm [2] [°C]
GCGTACGAAAGTACTCGC ((((((....)))..))),-15.6,46.5
GGGTCTCGAAAGAGCCC (((.(((....)))))),-32,58.2
GAAGACGAAAGTCTATTC ((((((....)))..))),-11.4,30.5
GTAGCTCGAAAGAGTAC (((.(((....)))))),-18.3,36.2
GATCCTAATAAGGATC ((((((....)))))),-40.1,50.8
GAAAGCGAAAGCTGATTC ((((((....)))..))),-19.2,42
GCCCAGGGAAACCTAGGC (((.(((....))).))),-21.5,43.2
GTGATAGGAAACTATCGC (.(((((....))))).),-38.2,46.3
GGCGAGCCGAAAGGCGCC (((..(((....)))))),-13.1,65
GCCAGCGGAAACGTTGGC ((((.((....)).)))),-38.9,59.4
GGGACCTCGAAAGAGCCC (((..(((....)))))),-19.4,35.3
GTGGACGAAAGTCTACAC ((((((....)))..))),-16.3,51.2
GGATTGGGAAACCGATCC ((((.((....)).)))),-40.7,51
GCGAGGCGTCGC ((((....)))),-14.7,56.6
GCCACGACGAAAGTCGGC (((..(((....)))))),-10.2,44.1
GATCAGATGTCTGATC ((((((....)))))),-41.8,49.7
GATCACTAAAGTGATC ((((((....)))))),-38.6,54.5
GCTAGTCCGAAAGGAAGC (((..(((....)))))),-16.1,30
GTTCGCGAAAGCGACAAC ((((((....)))..))),-7.58,34.8
GACACCACGAAAGTGGTC (((..(((....)))))),-6.51,39
GATCCTCGTAGGATC ((((((...)))))),-34.2,54.5
GCTCCCTCGAAAGAGAGC (((..(((....)))))),-19.5,35.6
GTCCCCGAAAGGGAAGAC ((((((....)))..))),-13.5,44.5
